Experimental data reported in ChEMBL document CHEMBL1140675, “Discovery of a novel class of benzazepinone Na(v)1.7 blockers: potential treatments for neuropathic pain” (Bioorg Med Chem Lett, 2007).

Key:
[1] = biological target: T1, Sodium channel protein type 9 subunit alpha (Homo sapiens, UniProt Q15858); experiment: Blockade of human Nav1.7 by FRET assay
How it was run: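 Functional membrane-potential assay of channel block on human Nav1.7; read-out is FRET between two membrane-associated dyes; IC50 in nM.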

hERG (KCNH2) = hERG (KCNH2) (Homo sapiens, UniProt Q12809); experiment: Displacement of [35S]-MK0499 from human ERG receptor expressed in HEK293 cells at 10 uM; type: cell-based; details: HEK293 cells expressing human ERG, probe [35S]-MK0499
How it was run: (§1)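 Binding assay measuring displacement of radiolabelled ligand (35S-MK-0499 for hERG; 3H-diltiazem for Cav1.2); % inhibition at 10 µM test compound.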

Rattus norvegicus [2] = experiment: Blockade of spontaneous neuronal firing in rat peripheral axotomy model at 2 mg/kg, iv after 60 mins; type: functional; details: 1 h
How it was run: (§2)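 Iv infusion given after baseline spontaneous firing frequency was established; firing frequency then recorded for 60 min post-dose, with % inhibition at 10, 30 and 60 min; n = 6.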

[3] = Bioavailability in dog at 1.5 mg/kg, po; type: ADME, organism-based, Canis lupus familiaris; details: in vivo
[4] = biological target: Voltage-dependent L-type calcium channel subunit alpha-1C (Homo sapiens, UniProt Q13936); experiment: Displacement of [3H]diltiazem from human Cav1.2 expressed in HEK293 cells; type: cell-based
How it was run: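 Cav1.2 binding assay measuring displacement of 3H-diltiazem.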

[5] = Bioavailability in rat at 3.0 mg/kg, po; type: ADME, organism-based; details: in vivo
[6] = Cmax in rat at 1.0 mg/kg, iv or 3.0 mg/kg, po; type: ADME, organism-based; details: in vivo
[7] = Half life in rat at 1.0 mg/kg, iv or 3.0 mg/kg, po; type: ADME, organism-based; details: in vivo
Rattus norvegicus [8] = experiment: Reversal of allodynia in rat spinal nerve ligation model at 10 mg/kg, po after 2 hrs; type: functional
How it was run: (§3)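 L5 spinal nerve ligated and transected in rats to induce neuropathy; tactile allodynia measured with calibrated Von Frey filaments before and 1 week after surgery. Rats with significant allodynia were dosed orally and % reversal of allodynia determined at 2 and 4 h post-dose; n = 8.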

[9] = Cmax in dog at 0.38 mg/kg, iv or 1.5 mg/kg, po; type: ADME, organism-based, Canis lupus familiaris; details: in vivo
[10] = Half life in dog at 0.38 mg/kg, iv or 1.5 mg/kg, po; type: ADME, organism-based, Canis lupus familiaris; details: in vivo
[11] = biological target: T1, Sodium channel protein type 9 subunit alpha; experiment: Binding affinity at human inactive state Nav1.7 by whole cell electrophysiology
[12] = Plasma clearance in dog at 0.38 mg/kg, iv or 1.5 mg/kg, po; type: ADME, organism-based, Canis lupus familiaris
Rattus norvegicus [13] = experiment: Blockade of spontaneous neuronal firing in rat peripheral axotomy model at 2 mg/kg, iv after 10 mins; type: functional; how it was run: as §2
[14] = Plasma clearance in rat at 1.0 mg/kg, iv or 3.0 mg/kg, po; type: ADME, organism-based
Rattus norvegicus [15] = experiment: Reversal of allodynia in rat spinal nerve ligation model at 10 mg/kg, po after 4 hrs; type: functional; how it was run: as §3
Rattus norvegicus [16] = experiment: Blockade of spontaneous neuronal firing in rat peripheral axotomy model at 2 mg/kg, iv after 30 mins; type: functional; details: 0.5 h; how it was run: as §2
[17] = biological target: Cav1.2 (L-type calcium channel subunit alpha-1C) (Homo sapiens, UniProt Q13936); experiment: Displacement of [3H]diltiazem from human Cav1.2 expressed in HEK293 cells at 10 uM; type: cell-based; details: HEK293 cells expressing human Cav1.2, probe [3H]diltiazem; how it was run: as §1
Cav1.2 (L-type calcium channel subunit alpha-1C), sequence (Q13936 whole entry): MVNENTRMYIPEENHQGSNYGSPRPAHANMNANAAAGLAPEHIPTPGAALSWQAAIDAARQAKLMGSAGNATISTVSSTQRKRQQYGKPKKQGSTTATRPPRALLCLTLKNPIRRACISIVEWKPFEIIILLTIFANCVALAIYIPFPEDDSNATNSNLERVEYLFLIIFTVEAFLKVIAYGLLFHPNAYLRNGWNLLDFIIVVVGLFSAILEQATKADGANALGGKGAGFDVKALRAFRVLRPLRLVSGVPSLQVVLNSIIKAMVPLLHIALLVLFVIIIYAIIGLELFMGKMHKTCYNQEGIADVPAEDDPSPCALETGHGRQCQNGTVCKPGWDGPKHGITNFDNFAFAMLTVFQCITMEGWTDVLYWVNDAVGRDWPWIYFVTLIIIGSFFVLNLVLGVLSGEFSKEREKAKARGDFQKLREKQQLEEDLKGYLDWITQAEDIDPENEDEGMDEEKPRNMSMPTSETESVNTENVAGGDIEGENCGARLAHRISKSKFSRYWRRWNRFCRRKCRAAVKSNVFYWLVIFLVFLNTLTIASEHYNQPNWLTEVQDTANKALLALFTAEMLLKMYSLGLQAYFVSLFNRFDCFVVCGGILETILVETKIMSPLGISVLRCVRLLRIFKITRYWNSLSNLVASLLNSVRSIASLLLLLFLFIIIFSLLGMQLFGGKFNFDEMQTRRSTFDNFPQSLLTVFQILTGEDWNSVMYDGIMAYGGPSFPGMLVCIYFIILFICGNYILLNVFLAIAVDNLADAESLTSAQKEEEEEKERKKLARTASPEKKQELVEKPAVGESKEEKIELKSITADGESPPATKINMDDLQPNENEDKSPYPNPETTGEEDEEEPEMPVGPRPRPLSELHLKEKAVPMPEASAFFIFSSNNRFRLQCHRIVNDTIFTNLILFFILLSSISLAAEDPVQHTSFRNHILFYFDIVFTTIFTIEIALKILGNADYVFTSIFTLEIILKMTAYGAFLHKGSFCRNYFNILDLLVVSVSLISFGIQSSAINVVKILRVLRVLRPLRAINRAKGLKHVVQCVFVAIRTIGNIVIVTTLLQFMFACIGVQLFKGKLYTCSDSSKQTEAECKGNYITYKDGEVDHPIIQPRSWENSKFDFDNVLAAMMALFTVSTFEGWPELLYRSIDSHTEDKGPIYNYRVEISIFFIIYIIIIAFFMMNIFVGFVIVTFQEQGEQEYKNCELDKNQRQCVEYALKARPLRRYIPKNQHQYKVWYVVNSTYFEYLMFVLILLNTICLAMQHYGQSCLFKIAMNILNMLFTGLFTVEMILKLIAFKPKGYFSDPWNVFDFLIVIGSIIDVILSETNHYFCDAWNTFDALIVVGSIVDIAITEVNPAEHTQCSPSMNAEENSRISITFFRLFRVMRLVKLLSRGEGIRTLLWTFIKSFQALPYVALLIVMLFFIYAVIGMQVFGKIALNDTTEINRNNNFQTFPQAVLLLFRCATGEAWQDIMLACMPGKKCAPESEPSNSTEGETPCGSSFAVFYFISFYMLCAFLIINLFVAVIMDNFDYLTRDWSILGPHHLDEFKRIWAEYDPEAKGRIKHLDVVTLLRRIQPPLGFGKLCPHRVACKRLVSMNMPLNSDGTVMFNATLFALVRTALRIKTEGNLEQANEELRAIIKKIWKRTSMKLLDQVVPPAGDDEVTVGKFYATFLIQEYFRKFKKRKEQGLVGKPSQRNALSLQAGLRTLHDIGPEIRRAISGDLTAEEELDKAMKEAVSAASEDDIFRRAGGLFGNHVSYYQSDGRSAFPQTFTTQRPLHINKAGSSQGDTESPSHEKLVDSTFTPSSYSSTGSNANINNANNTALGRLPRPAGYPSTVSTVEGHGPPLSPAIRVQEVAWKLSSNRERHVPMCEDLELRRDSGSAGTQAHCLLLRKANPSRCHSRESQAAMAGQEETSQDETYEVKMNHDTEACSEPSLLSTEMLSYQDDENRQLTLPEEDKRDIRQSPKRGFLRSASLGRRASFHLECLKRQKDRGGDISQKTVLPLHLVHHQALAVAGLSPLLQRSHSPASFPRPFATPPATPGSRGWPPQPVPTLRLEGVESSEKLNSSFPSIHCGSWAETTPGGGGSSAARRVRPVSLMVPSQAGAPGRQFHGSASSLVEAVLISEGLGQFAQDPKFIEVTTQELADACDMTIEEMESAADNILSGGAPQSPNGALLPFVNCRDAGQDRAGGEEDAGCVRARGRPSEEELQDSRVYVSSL

hERG (KCNH2), sequence (Q12809 whole entry): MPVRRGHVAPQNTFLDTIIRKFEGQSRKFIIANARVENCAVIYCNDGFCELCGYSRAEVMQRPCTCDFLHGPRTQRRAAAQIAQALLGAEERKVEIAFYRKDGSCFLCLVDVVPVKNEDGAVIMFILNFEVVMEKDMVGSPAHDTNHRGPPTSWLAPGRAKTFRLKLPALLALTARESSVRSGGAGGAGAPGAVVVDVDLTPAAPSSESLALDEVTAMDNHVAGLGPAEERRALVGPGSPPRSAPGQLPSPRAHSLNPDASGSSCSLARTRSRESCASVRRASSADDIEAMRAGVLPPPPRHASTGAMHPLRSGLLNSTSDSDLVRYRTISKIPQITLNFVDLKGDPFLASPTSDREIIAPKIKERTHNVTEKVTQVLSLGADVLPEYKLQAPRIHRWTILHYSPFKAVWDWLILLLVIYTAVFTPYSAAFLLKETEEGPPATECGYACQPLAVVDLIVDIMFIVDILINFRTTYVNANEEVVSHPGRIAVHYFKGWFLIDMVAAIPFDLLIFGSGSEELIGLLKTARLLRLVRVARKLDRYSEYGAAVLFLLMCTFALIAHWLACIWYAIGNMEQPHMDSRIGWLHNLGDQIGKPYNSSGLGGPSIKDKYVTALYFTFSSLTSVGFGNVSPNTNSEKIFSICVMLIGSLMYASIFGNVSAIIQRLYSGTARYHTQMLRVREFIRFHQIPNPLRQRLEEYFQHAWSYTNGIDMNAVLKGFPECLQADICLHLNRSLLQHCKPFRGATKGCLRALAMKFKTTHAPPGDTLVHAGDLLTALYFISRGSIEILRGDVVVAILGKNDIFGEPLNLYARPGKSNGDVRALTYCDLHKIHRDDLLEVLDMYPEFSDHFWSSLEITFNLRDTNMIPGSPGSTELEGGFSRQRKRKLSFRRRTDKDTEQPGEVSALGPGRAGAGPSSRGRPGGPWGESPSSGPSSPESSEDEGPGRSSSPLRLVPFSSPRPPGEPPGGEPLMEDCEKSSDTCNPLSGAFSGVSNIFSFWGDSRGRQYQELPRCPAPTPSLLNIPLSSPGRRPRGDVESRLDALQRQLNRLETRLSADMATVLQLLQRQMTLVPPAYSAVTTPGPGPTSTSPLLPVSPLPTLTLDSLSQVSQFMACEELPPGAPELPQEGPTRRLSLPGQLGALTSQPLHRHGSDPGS
Voltage-dependent L-type calcium channel subunit alpha-1C, sequence (Q13936 whole entry): as the sequence (Q13936 whole entry) above

Row | SMILES | IC50 [1] [nM] | inhibition at 10 µM (hERG (KCNH2)) [%] | further results
1 | CN1C(=O)[C@H](NC(=O)[C@@H](Cc2ccccc2)NS(C)(=O)=O)N=C(c2ccccc2)c2ccccc21 | > 1000 |  | 
2 | CN1CCCC[C@@H](NC(=O)[C@@H](Cc2ccccc2)NC(=O)OC(C)(C)C)C1=O | > 1000 |  | 
3 | CN1C(=O)[C@H](NC(=O)[C@@H](Cc2ccccc2)NC(=O)C23CC4CC(CC(C4)C2)C3)N=C(c2ccccc2)c2ccccc21 | 420 |  | 
4 | CC(C)(C)OC(=O)N[C@@H](CN[C@@H]1CCc2ccccc2N(CC(F)(F)F)C1=O)Cc1ccccc1 | 885 | 79 | 
5 | C[C@@H](NC(=O)OC(C)(C)C)C(=O)N[C@@H]1N=C(c2ccccc2)c2ccccc2N(C)C1=O | > 1000 |  | 
6 | CN1C(=O)[C@H](NC(=O)[C@@H](CCc2ccccc2)NC(=O)OC(C)(C)C)N=C(c2ccccc2)c2ccccc21 | 238 |  | 
7 | CC(C)S(=O)(=O)N[C@H](Cc1ccccc1)C(=O)N[C@@H]1N=C(c2ccccc2)c2ccccc2N(C)C1=O | > 1000 |  | 
8 | CN1C(=O)[C@H](NC(=O)[C@@H](Cc2ccccc2)NC(=O)OCc2ccccc2)N=C(c2ccccc2)c2ccccc21 | 150 |  | 
9 | CN1C(=O)[C@H](NC(=O)[C@@H](Cc2ccccc2)NC(=O)OC(C)(C)C)N=C(c2ccccc2)c2ccccc21 | 125 |  | 
10 | CN1C(=O)[C@H](NC(=O)[C@@H](Cc2cnc[nH]2)NC(=O)OC(C)(C)C)N=C(c2ccccc2)c2ccccc21 | > 1000 |  | 
11 | CC(C)N1C(=O)[C@H](NC(=O)[C@@H](Cc2ccccc2)NC(=O)OC(C)(C)C)CCc2ccccc21 | 45 | 6 | 
12 | CN1C(=O)[C@H](NC(=O)[C@H](N)Cc2ccccc2)N=C(c2ccccc2)c2ccccc21 | > 1000 |  | 
13 | CN1C(=O)[C@H](NC(=O)[C@@H](CC2CCCCC2)NC(=O)OC(C)(C)C)N=C(c2ccccc2)c2ccccc21 | > 1000 |  | 
14 | CN1C(=O)[C@H](NC(=O)[C@@H](Cc2ccccc2)NC(=O)C2CC2)N=C(c2ccccc2)c2ccccc21 | > 1000 |  | 
15 | CC(C)N1C(=O)[C@H](NC(=O)[C@@H](Cc2ccccc2OC(F)(F)F)NC(=O)OC(C)(C)C)CCc2ccccc21 | 35 | 18 | inhibition in vivo at 2 mg/kg (Rattus norvegicus [2]): 93%; bioavailability [3]: 9%; IC50 [4]: 3500 nM; bioavailability [5]: 24%; Cmax [6]: 300 nM; half-life [7]: 2.3 h; Activity (Rattus norvegicus [8]): 43%; Cmax [9]: 70 nM; half-life [10]: 4.2 h; Ki [11]: 40 nM; clearance [12]: 15 mL/min/kg; inhibition in vivo at 2 mg/kg (Rattus norvegicus [13]): 100%; clearance [14]: 24 mL/min/kg; Activity (Rattus norvegicus [15]): 40%; inhibition in vivo at 2 mg/kg (Rattus norvegicus [16]): 100%
16 | CN1C(=O)[C@H](NC(=O)[C@@H](Cc2ccccc2)N(C)C(=O)OC(C)(C)C)N=C(c2ccccc2)c2ccccc21 | > 1000 |  | 
17 | CN1C(=O)[C@H](NC(=O)[C@H](NC(=O)OC(C)(C)C)c2ccccc2)N=C(c2ccccc2)c2ccccc21 | 375 |  | 
18 | CC(C)N1C(=O)[C@H](NC(=O)[C@@H](Cc2cccc(F)c2C(F)(F)F)NC(=O)OC(C)(C)C)CCc2ccccc21 | 65 | 39 | inhibition at 10 µM [17]: 87%
19 | CN1C(=O)[C@H](NC(=O)[C@@H](Cc2ccccc2)NS(=O)(=O)c2ccccc2)N=C(c2ccccc2)c2ccccc21 | > 1000 |  | 
20 | CN1C(=O)[C@H](NC(=O)[C@@H](Cc2ccccc2)NC(=O)OC(C)(C)C)CCc2ccccc21 | 192 |  | 
21 | CC(C)(C)OC(=O)N[C@H](Cc1ccccc1)C(=O)N[C@@H]1CCc2ccccc2N(CC(F)(F)F)C1=O | 150 | 16 | 
22 | CN1C(=O)[C@H](NC(=O)CCc2ccccc2)N=C(c2ccccc2)c2ccccc21 | > 1000 |  | 

Row | SMILES | IC50 [1] [nM] | inhibition at 10 µM (hERG (KCNH2)) [%] | further results
23 | COC(=O)N[C@H](Cc1ccccc1)C(=O)N[C@@H]1N=C(c2ccccc2)c2ccccc2N(C)C1=O | > 1000 |  | 
24 | CC(C)N1C(=O)[C@H](NC(=O)[C@@H](Cc2c(F)cccc2F)NC(=O)OC(C)(C)C)CCc2ccccc21 | 14 | 4 | inhibition at 10 µM [17]: 36%
25 | CC(C)N1C(=O)[C@@H](NC(=O)[C@@H](Cc2ccccc2OC(F)(F)F)NC(=O)OC(C)(C)C)CCc2ccccc21 | 32 | 20 | IC50 [4]: 1730 nM; bioavailability [5]: 15%; Cmax [6]: 140 nM; half-life [7]: 2.1 h; clearance [14]: 55 mL/min/kg
26 | CC(C)N1C(=O)[C@H](NC(=O)[C@@H](Cc2ccc(C(F)(F)F)cc2)NC(=O)OC(C)(C)C)CCc2ccccc21 | > 1000 |  | 
27 | CC(C)N1C(=O)[C@H](NC(=O)[C@H](Cc2ccccc2OC(F)(F)F)NC(=O)OC(C)(C)C)CCc2ccccc21 | 214 | 0 | 
28 | CC(C)N1C(=O)[C@H](NC(=O)[C@@H](Cc2cc(F)ccc2F)NC(=O)OC(C)(C)C)CCc2ccccc21 | 23 | 6 | inhibition at 10 µM [17]: 24%
29 | CC(C)N1C(=O)[C@H](NC(=O)[C@@H](Cc2cccc(F)c2)NC(=O)OC(C)(C)C)CCc2ccccc21 | 9 | 8 | inhibition at 10 µM [17]: 0%
30 | CN1C[C@H](NC(=O)[C@@H](Cc2ccccc2)NC(=O)OC(C)(C)C)CCc2ccccc21 | > 1000 | 28 | 
31 | CN1C(=O)[C@H](NC(=O)[C@@H](Cc2ccccc2)NCCC(C)(C)C)N=C(c2ccccc2)c2ccccc21 | > 1000 |  | 
32 | CC(C)N1C(=O)[C@H](NC(=O)[C@@H](Cc2ccc(F)cc2)NC(=O)OC(C)(C)C)CCc2ccccc21 | 98 | 0 | inhibition at 10 µM [17]: 0%
33 | CC(C)N1C(=O)[C@H](NC(=O)[C@@H](Cc2c(F)cccc2C(F)(F)F)NC(=O)OC(C)(C)C)CCc2ccccc21 | 32 | 43 | bioavailability [5]: 28%; Cmax [6]: 330 nM; half-life [7]: 2.5 h; inhibition at 10 µM [17]: 81%; clearance [14]: 32 mL/min/kg
34 | CN1C(=O)[C@H](NC(=O)[C@@H](Cc2ccccc2)NC(=O)C(C)(C)C)N=C(c2ccccc2)c2ccccc21 | 380 |  | 
35 | CC(C)N1C(=O)[C@H](NC(=O)[C@@H](Cc2ccccc2C(F)(F)F)NC(=O)OC(C)(C)C)CCc2ccccc21 | 137 | 34 | bioavailability [5]: 35%; Cmax [6]: 300 nM; half-life [7]: 2.1 h; clearance [14]: 50 mL/min/kg
36 | CC(C)N1C(=O)[C@H](NC(=O)[C@@H](Cc2cccc(C(F)(F)F)c2)NC(=O)OC(C)(C)C)CCc2ccccc21 | 295 | 15 | inhibition at 10 µM [17]: 19%
37 | CC(C)(C)OC(=O)N[C@H](Cc1ccccc1)C(=O)N[C@@H]1CCc2ccccc2N(CC2CC2)C1=O | 78 | 15 | 
38 | CN1C(=O)[C@H](NC(=O)[C@@H](Cc2cscn2)NC(=O)OC(C)(C)C)N=C(c2ccccc2)c2ccccc21 | 684 |  | 
39 | CC(C)(C)OC(=O)N[C@H](Cc1ccccc1)C(=O)N[C@@H]1CCc2ccccc2N(CC(F)(F)F)C1 | 145 | 40 | 
40 | CN1C(=O)[C@H](NC(=O)[C@@H](Cc2ccc(F)cc2)NC(=O)OC(C)(C)C)N=C(c2ccccc2)c2ccccc21 | 71 |  | 
41 | CN1C(=O)[C@H](NC(=O)[C@@H](Cc2ccccc2F)NC(=O)OC(C)(C)C)N=C(c2ccccc2)c2ccccc21 | 87 |  | 
42 | CC(C)N1C(=O)[C@H](NC(=O)[C@@H](Cc2ccccc2F)NC(=O)OC(C)(C)C)CCc2ccccc21 | 44 | 8 | bioavailability [5]: 14%; Cmax [6]: 100 nM; half-life [7]: 1.5 h; inhibition at 10 µM [17]: 11%; clearance [14]: 41 mL/min/kg
43 | CN1C(=O)[C@H](NC(=O)[C@@H](Cc2cccnc2)NC(=O)OC(C)(C)C)N=C(c2ccccc2)c2ccccc21 | 978 |  | 
